Screening results from PubChem.
HSF1 inh: HSF1 inhibitors in luciferase reporter cells, primary screen, cell-based, NIH3T3, luminescence. NIH3T3-HGL HSE-luciferase, MG132-induced, luminescence 8 h; active compounds read low. activity change, negative = inhibition, % at 7.5 µM (by protocol). 300,000 compounds, 0.77% hits. AID 2098, 2009;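 active = more than half of replicate wells show activity change below -50%, luminescence cut by over half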;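 note: luciferase reports HSF-1 transcriptional activity via heat shock element; 0% = median of DMSO wells and -100% = zero luminescence signal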
HSP90 inh: HSP90 inhibitors, primary screen, cell lysate, luminescence | Rabbit reticulocyte lysate, luciferase refolding luminescence, 3 h | inhibition, % at 5.6 µM | 290,000 compounds, 0.91% hits | AID 1789, 2009;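 active = inhibition above the screen-wide mean plus 3 SD, computed separately per campaign, cut at about 16% in these data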;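 note: 0% = DMSO wells and 100% = 60 µM geldanamycin wells; inhibitors lower the luminescence because luciferase stays unfolded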
HCV core dimer: inhibitors of HCV core protein dimerization, primary screen, biochemical, TR-FRET, high-throughput. TR-FRET GST/Flag-core106 dimerization, 1536-well. inhibition, % at 5 µM. 300,000 compounds, 0.33% hits;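 active = inhibition above the mean of all tested compounds plus 3 SD, set per screening campaign, cut at about 45% in these data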
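Assay system: Tagged HCV core106 pair (GST and Flag) | Buffer or medium: KF-containing HEPES buffer, pH 7.45, DTT, CHAPS, BSA | Also added: Eu donor and XL665 acceptor anti-tag antibodies | Dosing: One concentration, 5 µM, in 0.5% DMSO | Timing: 4 h at 22.5 °C | Technique: TR-FRET 671 and 617 nm emission | Repeats: Singlicate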
DNA FID counter: compounds displacing fluorescent DNA intercalator, primary screen, artefact control for HCV NS3 helicase inhibitor project, biochemical, FID fluorescence | DNA fluorescent intercalator displacement | inhibition, % at 7.9 µM | 290,000 compounds, 0.17% hits; in the data active = inhibition above about 37%;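 note: 0% = vehicle and 100% = reference compound; higher means more ethidium bromide displaced from hairpin DNA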
HSF-1 act: HSF-1 activators, primary screen, NIH3T3-HGL cells, MG132 stress, luminescence, single point; 300,000 compounds, 1.7% hits; NIH3T3-HGL HSF-1 luciferase reporter, 8 h; 100% = twice DMSO control signal; activation, % at 9 µM;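 active = mean replicate activation of at least 50% with a set share of replicates each reaching 50%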;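 note: 0% = median of the neutral control wells and 100% = twice that signal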
NS3 helicase inh: inhibitors of HCV NS3 helicase, primary screen, biochemical, Cy5 molecular beacon fluorescence; Hepatitis C virus NS3 helicase; NS3 helicase DNA unwinding; inhibition, % at 10.9 µM; 290,000 compounds, 0.56% hits; AID 1800, 2009;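 active = inhibition above the mean of all tested compounds plus 3 SD, set per campaign, cut at about 35% in these data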;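 note: 0% = DMSO wells and 100% = thioflavine S control wells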
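Material: hepatitis C virus NS3 helicase domain fragment enzyme; measured by: Cy5 fluorescence, 0 and 60 min reads; control set: DMSO and thioflavine S; incubation: 60 min unwinding reaction at 25 °C after ATP addition; read-out basis: % inhibition from 60/0 min fluorescence ratio, DMSO 0%, thioflavine S 100%; repeats: singlicate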
HSP90 inh confirm: HSP90 inhibitors, confirmation, cell lysate, luminescence | shares compounds with HSP90 inh | rabbit reticulocyte lysate, luciferase refolding luminescence, 3 h | inhibition, % at 5.9 µM | 2,300 compounds, 64% hits | AID 1846, 2009; in the data active = inhibition above about 18%;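 note: 0% = vehicle wells and 100% = reference inhibitor wells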
luciferase ctr: firefly luciferase inhibitors, HSP90 counter-screen, confirmation, artefact control for HSP90 inhibitor project, biochemical, luminescence, triplicate | shares compounds with HSP90 inh | purified native firefly luciferase | inhibition, % at 5.9 µM | 2,300 compounds, 48% hits | AID 1847, 2009;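 active = inhibition above the mean inhibition of all tested sample wells plus 3 SD, cut at about 10% in these data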;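 note: 0% = DMSO with luciferase and 100% = wells lacking luciferase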
Target sequence (P08659 whole entry, looked up): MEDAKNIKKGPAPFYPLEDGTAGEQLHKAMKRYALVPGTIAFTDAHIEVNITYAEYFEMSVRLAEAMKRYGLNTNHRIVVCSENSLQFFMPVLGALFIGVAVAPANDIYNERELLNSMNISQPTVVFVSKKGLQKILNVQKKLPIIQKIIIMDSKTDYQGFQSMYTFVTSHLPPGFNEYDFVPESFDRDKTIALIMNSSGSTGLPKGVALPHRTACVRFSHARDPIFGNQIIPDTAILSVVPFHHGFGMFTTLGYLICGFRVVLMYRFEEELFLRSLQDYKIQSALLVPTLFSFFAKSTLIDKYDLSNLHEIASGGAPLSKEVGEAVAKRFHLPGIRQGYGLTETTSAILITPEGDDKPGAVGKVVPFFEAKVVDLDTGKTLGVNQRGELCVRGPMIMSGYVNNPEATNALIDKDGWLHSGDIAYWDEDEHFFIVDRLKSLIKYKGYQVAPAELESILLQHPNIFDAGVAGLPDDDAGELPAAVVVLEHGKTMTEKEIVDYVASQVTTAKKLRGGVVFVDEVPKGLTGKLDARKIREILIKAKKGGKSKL
The depositor's hits bear a star; / = no result given. Only some compounds are listed: those with a hit (about 3.9% of all), similar ones and a draw of the others.

SMILES	HSF1 inh	HSP90 inh	HCV core dimer	DNA FID counter	HSF-1 act	NS3 helicase inh	HSP90 inh confirm	luciferase ctr
CCOC(=O)Cc1csc(NC(=S)NC(=O)c2ccc(C)cc2)n1	-39.1	36.0*	11.2	-3.9	-39.4	-8.8	40.5*	-13.8
CCOC(=O)C(=O)Nc1ccc([N+](=O)[O-])cc1OC	0.0	21.7*	-6.1	-0.6	-0.5	1.9	-7.5	-15.8
Cc1cc(/C=N/Nc2nc(N)ncc2[N+](=O)[O-])c(C)n1-c1ccccc1F	-3.5	77.8*	1.3	-7.5	-7.1	-8.5	93.8*	88.9*
c1ccc(-c2noc(-c3ccc4ccccc4c3)n2)nc1	-78.0*	78.3*	1.0	-5.7	-82.3	-7.6	96.7*	91.5*
CN1N=C2c3ccccc3CCCC2C1c1ccc(F)cc1 (stereo unspecified)	8.5	17.6*	-1.8	-7.0	37.8	6.8	-5.8	-25.6
Brc1ccc(-c2ncc3ccccn23)cc1	/	27.2*	4.5	-8.0	/	14.6	0.7	-12.3
Nc1nc2ccccc2n1C(=O)c1ccccc1	16.7	26.6*	3.0	0.7	25.4	-6.4	58.5*	41.8*
Cc1cc(C(=O)CSc2nc3ccccc3[nH]2)c(C)n1CC1CCCO1 (stereo unspecified)	-53.9*	48.6*	1.9	-23.5	-61.1	3.6	66.5*	67.0*
CCNc1nc(NCC)n2c(SCC(=O)Nc3ccc(OC(F)F)cc3)nnc2n1	1.9	/	/	/	31.1	/	/	/
CCOc1ccc(C2=C(C=C(C#N)C#N)C(c3ccccc3)c3ccccc3O2)cc1 (stereo unspecified)	5.6	4.8	6.9	-11.5	9.8	-3.1	/	/
CC(C)n1c(SCC(=O)NC2CC2)nnc1C1CC1	-8.0	3.8	-0.1	-0.8	-10.7	1.3	/	/
O=C(NCC1CCCO1)c1ccc2c(=O)n(Cc3cccc(Br)c3)c(=S)[nH]c2c1 (stereo unspecified)	0.4	-6.9	5.9	4.9	3.6	-0.7	/	/
Cc1[nH]c2ccccc2c1/C=N/Nc1nncn1N	/	78.3*	-6.9	3.1	/	-7.9	-9.6	-37.0
O=c1oc2ccc(Cl)cc2nc1/C=C(\O)c1cccs1	19.0	62.7*	-0.5	-1.9	52.1*	14.5	78.6*	-10.9
COc1cc(NC(=O)COc2cc(O)c3c(c2)OC(C)(C)CC3=O)cc(OC)c1	2.6	-2.2	17.4	-22.5	6.8	-20.4	/	/
O=C(CSc1nc2ccccc2o1)NCC1CCCO1 (stereo unspecified)	-2.2	/	-3.4	/	-21.6	/	/	/
Cc1nnc(SCc2cc([N+](=O)[O-])cc3c2OCOC3)n(N)c1=O	-3.8	4.0	0.2	3.4	8.7	9.3	/	/
Cc1ccc(-n2nc3c(c2NC(=O)c2ccccc2Br)CS(=O)C3)cc1 (stereo unspecified)	0.8	-2.1	-12.4	-6.1	3.6	-5.7	/	/
CC(C)c1ccc(C(=O)Nc2ccc(CN3CCOCC3)cc2)cc1	0.9	23.6*	-14.4	5.7	-11.0	-43.0	19.5*	-10.3
